Laboratory results: ChEMBL document CHEMBL5316310, “Discovery of MK-8189, a Highly Potent and Selective PDE10A Inhibitor for the Treatment of Schizophrenia” (J Med Chem, 2023)
≈ marks a conversion by molar mass, not a printed value. Calls of active or inactive are those of the source. The calls are words filed in the database; no cut-off is given here.

Columns and labels:
[1] = Selectivity ratio of Ki for Rhesus monkey PDE2A3 transfected in AD293 cells cytosolic fraction to Ki for human PDE10A2 transfected in human AD293 cells cytosolic fraction; format: cell-based
[2] = Solubility of compound in FaSSIF; format: physicochemical; conditions: simulated gi fluid
[3] = molecular target: Voltage-gated inwardly rectifying potassium channel KCNH2 (Homo sapiens, UniProt Q12809); test: Displacement of MK499 from hERG; format: toxicity
P-gp (ABCB1) = P-gp (ABCB1) (Homo sapiens, UniProt P08183); test: Substrate activity at human P-gp assessed as efflux ratio; format: ADME; conditions: not told
[4] = Volume of distribution at steady state in Rhesus monkey at 0.5 mg/kg, iv by LC-MS/MS analysis; format: ADME, organism-based, Macaca mulatta; conditions: in vivo, read-out: Vdss
Outline: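 Three male rhesus monkeys received a 0.5 mg/kg IV bolus into the saphenous or cephalic vein, dosed from a 5 mg/mL solution in DMSO:PEG400 (1:1). EDTA plasma was collected from pre-dose to 24 h. Samples were protein-precipitated with acetonitrile and quantified by positive-ion APCI LC-MS/MS. Vdss was obtained by non-compartmental analysis as clearance × mean residence time, and values are means (n = 3).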

[5] = Inhibition of IKS channel (unknown origin); design: species or system Homo sapiens
[6] = Protein binding in monkey plasma assessed as unbound fraction; format: ADME, cell-free, Macaca mulatta; conditions: rhesus monkey
[7] = Protein binding in rat plasma assessed as unbound fraction; format: ADME, cell-free
[8] = Unbound plasma clearance in rat; format: ADME; conditions: in vivo
Outline: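 Rat unbound clearance (CLu) was calculated by dividing the measured rat plasma clearance by the rat plasma free fraction.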

[9] = Plasma clearance in Rhesus monkey at 0.5 mg/kg, iv by LC-MS/MS analysis; format: ADME, organism-based, Macaca mulatta
Outline: (§1)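 IV bolus in DMSO/PEG400 (1:1). Male Wistar–Hannover rats (n = 3, ~300 g): 2 mg/kg via jugular cannula, sampled 0.03–24 h. Male rhesus (n = 3): 0.5 mg/kg into saphenous or cephalic vein, sampled to 24 h. Plasma (EDTA) analysed by LC-MS/MS after acetonitrile precipitation. Non-compartmental analysis; CL = dose/AUC0-inf; t1/2 from log-linear regression of the terminal phase. Values are means.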

[10] = Selectivity ratio of Ki for N-terminal GST-tagged human recombinant PDE5A1 (1 to 875 residues) expressed in baculovirus-infected Sf9 cells to Ki for human PDE10A2 transfected in human AD293 cells cytosolic fraction
[11] = Oral bioavailability in Rhesus monkey at 5 mg/kg by LC-MS/MS analysis; format: ADME, organism-based, Macaca mulatta; conditions: in vivo
Outline: (§2)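 Oral gavage, 5 mL/kg. Rats (n = 3 male Wistar–Hannover) received 10 mg/kg in acidified 10% Tween 80, pH 2, sampled 0.25–24 h. Rhesus (2 female, 1 male) received 5 mg/kg in 0.5% methylcellulose with 1 mol equiv HCl. Plasma quantified by LC-MS/MS. F was taken from dose-adjusted PO/IV AUC0-inf ratios versus the 2 mg/kg (rat) or 0.5 mg/kg (rhesus) IV legs; values are means of n = 3.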

[12] = Plasma concentration in MK-801-induced psychosis rat model at 0.75 mg/kg, po administered 1 hr prior to MK-801 administration and measured after 90 mins; format: ADME, organism-based; conditions: time 150 min
Outline: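 Rats dosed orally, then MK-801 1 h later; locomotor activity recorded over 90 min. Plasma drawn 2.5 h post dose at end of the study and assayed for compound. n = 8/group, reported as mean (SEM).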

[13] = molecular target: T1, cAMP and cAMP-inhibited cGMP 3',5'-cyclic phosphodiesterase 10A (Homo sapiens, UniProt Q9Y233); test: Inhibition of human PDE10A2 transfected in human AD293 cells cytosolic fraction using cAMP as substrate by fluorescence polarization assay; format: subcellular, Cytosol
[14] = Half-life in Wistar-Hannover rat at 2 mg/kg, iv by LC-MS/MS analysis; format: ADME, organism-based; conditions: in vivo; outline: as §1
[15] = Toxicity in rat assessed as weight gain; conditions: in vivo
[16] = Half life in Rhesus monkey at 0.5 mg/kg, iv by LC-MS/MS analysis; format: ADME, organism-based, Macaca mulatta; conditions: in vivo; outline: as §1
[17] = Mutagenicity in Salmonella typhimurium by Ames test; format: toxicity; conditions: salmonella enterica subsp. enterica serovar typhimurium
[18] = Aqueous solubility of the compound at pH 7; format: physicochemical; conditions: buffer
[19] = Toxicity in CHO cells assessed as chromosomal aberration; format: cell-based, Cricetulus griseus; conditions: chinese hamster
[20] = Protein binding in rat plasma; format: ADME, cell-free
[21] = molecular target: Somatostatin receptor type 2 (Homo sapiens, UniProt P30874); test: Displacement of [125I]somatostatin from human full-length recombinant SSTR2 expressed in CHO-K1 cells by radioligand binding assay; format: cell-based
Rattus norvegicus = test: Cognitive-enhancing activity in rat assessed as improvement in novel object recognition at 0.16 to 0.25 mg/kg, po measured after 1 hr by novel object recognition test; format: functional, organism-based; conditions: dose 0.16-0.25 mg/kg
Outline: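 Novel object recognition in rats: oral dosing, then discrimination of a novel object from one seen 48 h earlier. Doses 0.08–0.25 mg/kg; donepezil 0.56 mg/kg as positive control. Groups compared with vehicle (p < 0.05). Plasma for exposure taken 1 h post dose, n = 4/group.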

[22] = Oral bioavailability in Wistar-Hannover rat at 10 mg/kg; format: ADME, organism-based; conditions: in vivo; outline: as §2
[23] = Toxicity in rat assessed as prolactin release; conditions: in vivo
[24] = Selectivity ratio of Ki for N-terminal GST-tagged full length human recombinant PDE9A2 expressed in baculovirus-infected Sf9 cells to Ki for human PDE10A2 transfected in human AD293 cells cytosolic fraction
[25] = Lipophilicity, log D of the compound; format: physicochemical; conditions: octanol/water
[26] = Selectivity ratio of Ki for N-terminal His-GST-tagged human recombinant PDE3A(669 to 1141 residues) expressed in baculovirus-infected Sf9 cells to Ki for human PDE10A2 transfected in human AD293 cells cytosolic fraction
[27] = Plasma concentration in rat at 0.08 mg/kg, po measured after 1 hr; format: ADME, organism-based
Outline: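 Rat novel object recognition (episodic memory) study, orally dosed. Plasma drawn 1 h post dose at end of the experiment for compound level. n = 4/group, reported as mean (SEM).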

[28] = molecular target: T1, cAMP and cAMP-inhibited cGMP 3',5'-cyclic phosphodiesterase 10A; test: Inhibition of human recombinant full length PDE10A
[29] = In vivo receptor occupancy at PDE10A receptor in rat striatum at 0.25 mg/kg, po measured after 1 hr; format: functional
Outline: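 Striatal PDE10A occupancy in rats given the compound orally during the novel object recognition test. Occupancy was not measured directly but derived from plasma concentration taken 1 h post dose. n = 4/group, reported as mean (SEM).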

[30] = In vivo receptor occupancy at PDE10A receptor in MK-801-induced psychosis rat model striatum at 0.5 mg/kg, po administered 1 hr prior to MK-801 administration and measured after 90 mins; format: functional; conditions: time 2.5 hrs
Outline: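 Rats in the MK-801 locomotor study were dosed orally at 0.25, 0.50 or 0.75 mg/kg. Plasma was taken 2.5 h post dose and drug levels measured. Striatal PDE10A occupancy was derived from plasma concentration using the [3H]MK-8193 ex vivo occupancy relation. n = 8/group; mean (SEM).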

[31] = molecular target: T1, cAMP and cAMP-inhibited cGMP 3',5'-cyclic phosphodiesterase 10A; test: Binding affinity to human full length His-tagged PDE10A2 assessed as on-rate constant by surface plasmon resonance analysis

T1 sequence (Q9Y233 whole entry): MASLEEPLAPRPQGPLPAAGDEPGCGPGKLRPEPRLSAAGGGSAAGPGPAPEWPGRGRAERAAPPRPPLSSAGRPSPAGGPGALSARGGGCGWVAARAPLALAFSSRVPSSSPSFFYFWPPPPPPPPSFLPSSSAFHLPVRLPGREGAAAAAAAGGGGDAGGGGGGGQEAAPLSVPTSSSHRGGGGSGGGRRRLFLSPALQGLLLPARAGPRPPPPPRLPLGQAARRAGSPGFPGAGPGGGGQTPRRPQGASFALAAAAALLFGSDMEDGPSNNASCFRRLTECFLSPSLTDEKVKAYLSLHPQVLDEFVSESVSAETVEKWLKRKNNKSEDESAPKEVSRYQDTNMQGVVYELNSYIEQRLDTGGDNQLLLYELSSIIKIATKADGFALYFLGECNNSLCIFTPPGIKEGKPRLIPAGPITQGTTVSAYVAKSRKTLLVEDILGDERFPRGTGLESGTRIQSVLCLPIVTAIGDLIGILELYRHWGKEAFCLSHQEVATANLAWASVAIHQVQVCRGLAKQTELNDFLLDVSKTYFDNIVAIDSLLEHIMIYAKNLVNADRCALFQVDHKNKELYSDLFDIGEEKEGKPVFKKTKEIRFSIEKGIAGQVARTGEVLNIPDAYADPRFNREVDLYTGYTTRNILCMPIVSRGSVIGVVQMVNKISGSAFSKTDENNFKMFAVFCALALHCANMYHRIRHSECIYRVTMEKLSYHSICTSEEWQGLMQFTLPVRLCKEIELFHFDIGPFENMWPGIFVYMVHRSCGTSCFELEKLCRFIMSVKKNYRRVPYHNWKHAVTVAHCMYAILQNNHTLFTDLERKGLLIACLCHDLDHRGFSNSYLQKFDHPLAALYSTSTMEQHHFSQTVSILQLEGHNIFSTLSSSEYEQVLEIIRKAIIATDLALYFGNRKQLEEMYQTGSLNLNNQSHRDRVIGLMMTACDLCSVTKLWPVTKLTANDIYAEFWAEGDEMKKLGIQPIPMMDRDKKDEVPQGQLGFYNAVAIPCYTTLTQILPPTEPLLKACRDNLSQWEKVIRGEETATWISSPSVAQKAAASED
Sequence of Voltage-gated inwardly rectifying potassium channel KCNH2 (Q12809 whole entry): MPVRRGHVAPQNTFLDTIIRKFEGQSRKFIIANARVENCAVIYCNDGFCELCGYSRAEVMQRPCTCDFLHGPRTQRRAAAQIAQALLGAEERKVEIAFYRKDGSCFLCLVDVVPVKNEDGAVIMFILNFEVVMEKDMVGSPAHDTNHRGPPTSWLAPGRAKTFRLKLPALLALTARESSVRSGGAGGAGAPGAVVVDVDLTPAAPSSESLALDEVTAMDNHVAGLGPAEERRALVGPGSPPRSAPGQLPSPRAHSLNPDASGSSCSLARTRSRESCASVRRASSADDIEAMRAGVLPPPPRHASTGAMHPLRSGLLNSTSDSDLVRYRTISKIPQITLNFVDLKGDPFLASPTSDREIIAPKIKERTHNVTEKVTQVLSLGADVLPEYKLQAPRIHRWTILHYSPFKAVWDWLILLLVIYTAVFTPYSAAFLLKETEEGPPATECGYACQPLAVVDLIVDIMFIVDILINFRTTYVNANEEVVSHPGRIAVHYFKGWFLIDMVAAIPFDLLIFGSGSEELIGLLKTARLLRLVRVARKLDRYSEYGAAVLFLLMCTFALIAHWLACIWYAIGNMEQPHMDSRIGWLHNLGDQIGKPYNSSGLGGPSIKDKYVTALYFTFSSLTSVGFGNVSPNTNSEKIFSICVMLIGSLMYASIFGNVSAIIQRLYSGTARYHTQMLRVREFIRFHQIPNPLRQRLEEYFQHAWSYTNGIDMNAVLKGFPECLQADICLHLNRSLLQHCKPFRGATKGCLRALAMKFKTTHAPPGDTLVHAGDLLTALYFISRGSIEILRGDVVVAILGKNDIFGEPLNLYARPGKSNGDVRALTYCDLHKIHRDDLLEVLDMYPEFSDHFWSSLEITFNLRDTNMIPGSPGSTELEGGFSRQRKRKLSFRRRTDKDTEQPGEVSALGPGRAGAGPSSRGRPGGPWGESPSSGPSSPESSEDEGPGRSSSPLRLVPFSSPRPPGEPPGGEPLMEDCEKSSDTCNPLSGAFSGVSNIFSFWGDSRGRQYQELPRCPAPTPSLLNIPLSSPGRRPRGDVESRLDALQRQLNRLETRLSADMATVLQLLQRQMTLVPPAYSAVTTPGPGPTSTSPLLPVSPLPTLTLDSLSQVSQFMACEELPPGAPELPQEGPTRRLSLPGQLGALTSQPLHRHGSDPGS
Sequence of P-gp (ABCB1) (P08183 whole entry): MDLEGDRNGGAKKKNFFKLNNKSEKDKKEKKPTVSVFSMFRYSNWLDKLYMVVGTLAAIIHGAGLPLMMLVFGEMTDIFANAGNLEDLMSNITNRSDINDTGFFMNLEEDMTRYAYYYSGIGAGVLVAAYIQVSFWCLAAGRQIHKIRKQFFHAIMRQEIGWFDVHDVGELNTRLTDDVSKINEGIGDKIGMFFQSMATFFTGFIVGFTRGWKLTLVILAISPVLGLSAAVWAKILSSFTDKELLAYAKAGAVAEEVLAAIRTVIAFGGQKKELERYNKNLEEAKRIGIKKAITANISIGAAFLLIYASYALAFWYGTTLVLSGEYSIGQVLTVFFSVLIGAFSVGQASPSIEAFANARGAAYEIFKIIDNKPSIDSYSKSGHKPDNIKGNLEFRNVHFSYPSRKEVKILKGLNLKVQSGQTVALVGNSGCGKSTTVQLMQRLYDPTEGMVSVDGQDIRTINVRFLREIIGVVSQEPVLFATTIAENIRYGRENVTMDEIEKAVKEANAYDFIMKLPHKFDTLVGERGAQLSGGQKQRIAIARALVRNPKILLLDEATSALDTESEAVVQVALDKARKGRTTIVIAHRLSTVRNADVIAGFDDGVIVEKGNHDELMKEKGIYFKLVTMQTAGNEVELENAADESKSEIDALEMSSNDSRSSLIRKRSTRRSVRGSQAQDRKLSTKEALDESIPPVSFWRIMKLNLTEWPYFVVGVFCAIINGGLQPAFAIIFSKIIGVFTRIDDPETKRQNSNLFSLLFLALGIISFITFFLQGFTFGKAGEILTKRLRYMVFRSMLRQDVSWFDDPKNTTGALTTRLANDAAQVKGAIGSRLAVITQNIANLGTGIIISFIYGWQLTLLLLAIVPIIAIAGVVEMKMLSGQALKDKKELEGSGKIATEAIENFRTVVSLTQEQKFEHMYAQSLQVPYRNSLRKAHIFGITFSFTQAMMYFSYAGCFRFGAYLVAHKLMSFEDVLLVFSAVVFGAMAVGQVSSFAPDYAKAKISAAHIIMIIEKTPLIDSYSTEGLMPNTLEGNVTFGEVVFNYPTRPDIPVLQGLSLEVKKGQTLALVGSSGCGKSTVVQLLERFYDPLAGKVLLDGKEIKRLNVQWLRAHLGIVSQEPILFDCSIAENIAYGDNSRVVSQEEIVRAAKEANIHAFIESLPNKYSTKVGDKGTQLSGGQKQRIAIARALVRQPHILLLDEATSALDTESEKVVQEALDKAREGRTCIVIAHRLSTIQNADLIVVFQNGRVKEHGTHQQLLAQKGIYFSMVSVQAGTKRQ
Sequence of Somatostatin receptor type 2 (P30874 whole entry): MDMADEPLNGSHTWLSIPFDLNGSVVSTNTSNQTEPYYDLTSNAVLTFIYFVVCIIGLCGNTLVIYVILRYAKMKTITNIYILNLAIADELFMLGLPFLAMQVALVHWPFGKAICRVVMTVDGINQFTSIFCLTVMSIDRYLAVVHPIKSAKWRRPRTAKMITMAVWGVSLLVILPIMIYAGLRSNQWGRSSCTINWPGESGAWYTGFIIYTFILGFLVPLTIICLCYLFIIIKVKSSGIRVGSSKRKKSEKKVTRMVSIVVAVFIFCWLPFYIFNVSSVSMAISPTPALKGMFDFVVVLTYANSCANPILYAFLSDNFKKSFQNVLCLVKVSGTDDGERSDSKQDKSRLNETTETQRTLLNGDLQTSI

With Cc1ccc([C@H]2C[C@@H]2COc2cc(NCc3nnc(C)s3)nc(C)n2)nc1 [MK-8189] the Ratio Ki [1] was greater than 500000, the solubility [2] was 170 µg/mL (≈ 444 µM) and the IC50 [3] was 33000 nM. For the same compound, the efflux ratio (P-gp (ABCB1)) was less than 2, the Vd [4] was 1.4 L/kg and the IC50 [5] was greater than 30000 nM. It also gave a Fu [6] of 8.7%, a Fu [7] of 8.2% and a CL free [8] of 260 mL/min/kg. For the same compound, the clearance [9] was 9.3 mL/min/kg, the Ratio Ki [10] was greater than 500000 and the F [11] was 41%. It also gave a concentration at 2.5 h [12] of 50 nM, a Ki [13] of 0.029 nM and a t1/2 [14] of 4.8 h. The Activity [15] was “Non-Toxic”, the t1/2 [16] was 4.2 h and the Activity [17] was “Non-Toxic”. For the same compound, the solubility [18] was 167 µM (≈ 63.9 µg/mL), the Activity [19] was “Non-Toxic” and the PPB [20] was 91.8%. For the same compound, the IC50 [21] was 2800 nM, the Activity (Rattus norvegicus) was “Active” and the F [22] was 46%. The Activity [23] was “Non-Toxic”, the Ratio Ki [24] was greater than 500000 and the logD [25] was 2.1. For the same compound, the Ratio Ki [26] was greater than 500000, the concentration at 1 h [27] was 16 nM and the IC50 [28] was 1.6 nM. The Occ [29] was 34%, the Occ [30] was 41% and the K [31] was 8 10^7/M/s.
